Hits are enriched below; roughly 8.9% of the tested compounds scored in any of these assays.
MT stabilizer = stabilizes microtubules in HeLa cells; HeLa tubulin immunostaining HCS, 24 h; share of cells brighter than vehicle mean+2SD; % tubulin-high responders, % at 10 µM; hit rate 0.83% among 200,000; AID 2205;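 active = plate Z-score above 3 for both tubulin-high and condensed-nucleus cell shares, with cell loss under 80%, at 10 µM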;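 note: anti alpha tubulin signal scored within the nucleus-defined area of each cell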
b-catenin transl = modulators of beta-catenin nuclear translocation; HeLa beta-catenin nuclear translocation, immunofluorescence imaging; nuclear translocation activity, % at 5 µM; hit rate 0.3% among 190,000; AID 1665;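 active = nuclear translocation activity above 50% at 5 µM, with a well cell count of 50 or more; inconclusive = wells under 50 cells across six images, flagged as toxic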;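 note: per-cell ratio of nuclear to cytoplasmic median beta-catenin stain intensity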
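Signal – beta-catenin immunofluorescence imaging with DAPI · Test system – human HeLa cell line · Dosing – 5 µM primary single dose, 0.1% DMSO, 0.02–20 µM confirmation series · Measure – % activation, nuclear-to-cytoplasmic median beta-catenin signal ratio per cell · Incubation – 24 h compound exposure at 37°C, 5% CO2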
HSV augment = HSV replication enhancement. HSV replication augmentation in cells, fold increase. hit rate 0.005% among 220,000. maximum fold increase; in the data active = maximum fold increase above about 1.5; inconclusive = no clear call, values can overlap the other calls; tested in PC3 cells
L major viab = Leishmania major promastigote growth inhibition; AID 1063; Leishmania major promastigotes, resazurin fluorescence viability; inhibition, % at 10 µM; hit rate 9% among 200,000; in the data active = inhibition above about 50%;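 note: promastigotes grown with compound for 44 hours at 28 °C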
Dynein transport = blocks dynein driven cargo transport along microtubules | 3617.4 mouse cells, GR-EGFP nuclear translocation imaging; test concentration mostly 20 µM; stimulated with dexamethasone, 1 µM; active compounds read low | z-score, hits read low | hit rate 0.47% among 220,000 | AID 1381;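 active = plate z-score of nuclear minus cytoplasmic receptor signal below a set negative limit, without overly bright fluorescence or cell loss, cut at about -3.5 in these data, passing the limit was not always enough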;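 note: z-score of nuclear minus cytoplasmic ring GR-EGFP intensity difference per well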
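Medium: Induction medium lacking tetracycline, stripped serum | Probe or stimulus: 1.0 µM final dexamethasone stimulus | Schedule: 48 h induction, then 1 h compound, then 30 min agonist, 37 °C | Signal: Automated 10x imaging of fixed Hoechst-stained cells | Evaluation: Per-cell GR-EGFP intensity, nucleus versus surrounding cytoplasmic ring, well-averaged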
Each line names hits and unclear results; the compound was inactive in the other large screens.

Cc1ccc(S(=O)(=O)Nc2cccc3ncccc23)s1	L major viab 100
COc1ccccc1Nc1nc(-c2sc(NC(=O)c3ccco3)nc2C)cs1	L major viab 99.7
NCCc1nnc(SCC(=O)c2ccc(Cl)cc2)o1	none (no result: MT stabilizer, L major viab)
CCN(CC)S(=O)(=O)c1cccc(NC(=O)c2ccc(C#N)cc2)c1	none
COc1ccc(CSCC(=O)N/N=C/c2ccccc2O)cc1	L major viab 68
Cc1cccc(-c2cnn(-c3cccc([N+](=O)[O-])c3)c2N)c1	none
CCOc1ccc(Br)cc1S(=O)(=O)Nc1ccc(N2CCOCC2)cc1	none
COc1ccc(OC)c(CNc2nc3ccccc3n2CCN2CCCCC2)c1	L major viab 67
C=CCN1C(c2ccccc2)=CS/C1=C(/C#N)c1nnc(N2CCOCC2)n1-c1ccccc1	L major viab 74
CN(C1CCCCC1)S(=O)(=O)c1ccc(NC(=O)c2ccc(Br)o2)cc1	L major viab 57
COc1ccc(CNC(=O)CN(CCC(C)C)S(=O)(=O)c2ccc3c(c2)OCCO3)cc1	L major viab 80
CCCCC(CC)C(=O)Nc1ccc(Nc2ccccc2)cc1 (stereo unspecified)	L major viab 99.2
CC(C)(C)NC(=O)Cn1c(=O)oc2cc(S(=O)(=O)N3CCc4ccccc43)ccc21	L major viab 98
Cc1cc(C)c(OCCN2C(=O)NC(C)(C)C2=O)c(Cl)c1	none (no result: b-catenin transl)
CCOC(=O)N1CCN(c2ncnc3c2[nH]c2ccc(OC)cc23)CC1	none
O=C(O)C1CCC(CNCc2ccccc2Cl)CC1 (stereo unspecified)	none
COc1ccc(Oc2ccc(/C=C/C(=O)c3cccc(OC)c3)cc2[N+](=O)[O-])cc1	L major viab 100
CCN1CCN(CCNC(=O)c2cn(C(C)c3ccccc3F)nn2)CC1 (stereo unspecified)	none
O=C(COc1ccc(S(=O)(=O)NC2CCCCC2)cc1Cl)N1CCN(c2ccccc2)CC1	L major viab 98
COc1ccc(-n2c(SCC(=O)Nc3nccs3)nnc2-c2ccoc2C)cc1	none
NCCOc1ccccc1OCCN	none
CCOC(=O)C1=C(O)/C(=C/c2ccccn2)SC1=Nc1ccc(Cl)cc1	L major viab 65
Cc1ccc(CNC(=O)Cn2ccc3ccccc3c2=O)o1	none
Clc1nc2c(-c3ccccc3)nnn2c2ccccc12	none (no result: MT stabilizer, L major viab)
COc1ccc(CNCCc2ccc(Cl)cc2)cc1OCc1ccccc1	L major viab 96
CC1CC(C)CN(C(=O)Cn2c(=O)n(CCCCC(=O)NC3CCCC3)c(=O)c3ccccc32)C1 (stereo unspecified)	none
S=C(Nc1ccc(Cl)c(Cl)c1)NC1CCCCC1	none
O=C(O)CN1C(=O)Nc2ccc(Br)cc2C1c1ccccc1 (stereo unspecified)	none
CCN(CC)S(=O)(=O)c1ccc(N2CCOCC2)c(NC(=O)Cc2ccc(Cl)cc2)c1	L major viab 50.1
OC1(c2ccccc2)CCN(Cc2ccccc2)CC1	L major viab 83
Cc1ccc(-c2cn(-c3ccccc3)c(SCC(=O)NC3CCS(=O)(=O)C3)n2)cc1C (stereo unspecified)	L major viab 86 (no result: b-catenin transl)
CN1CCN(C(=O)c2cc3nc(-c4ccccc4)cc(-c4ccccc4)n3n2)CC1	L major viab 95
O=C(CN(Cc1ccccc1)S(=O)(=O)c1ccc2c(c1)OCCO2)N/N=C/c1cccc(Br)c1	L major viab 80
Cc1ccc(Nc2nc(-c3ccc(S(=O)(=O)N4CCCC4)cc3)cs2)cc1C	L major viab 90
Fc1cccc(Cc2noc(CN3CCN(C4CCc5ccccc5C4)CC3)n2)c1 (stereo unspecified)	L major viab 89
COC(=O)C1=C(C)N(CCc2cc(OC)c(OC)c(OC)c2)C(=O)N[C@H]1c1ccc(Br)cc1	none (no result: b-catenin transl, HSV augment)
Cc1[nH]c2ccc(F)cc2c1CCN(Cc1ccncc1)C(=S)Nc1ccc(F)cc1	L major viab 99.0
C#CCn1c(=NC(=O)c2ccc(S(=O)(=O)N3CCCc4ccccc43)cc2)sc2cc(S(N)(=O)=O)ccc21	L major viab 100
CC1=CC(=O)C=C(C)C1=NOc1ccc([N+](=O)[O-])cc1	L major viab 60
Oc1ccc(N2CCN(C(c3cccnc3)c3nnnn3Cc3ccccc3)CC2)cc1 (stereo unspecified)	L major viab 65 (no result: b-catenin transl)
CCCCC(=O)NC(c1ccco1)c1c(O)ccc2ccccc12 (stereo unspecified)	L major viab 67
C=CCc1cc(Cl)ccc1OCCNCCCOC	L major viab 100 (no result: HSV augment)
Cc1nc2cc(C(=O)O)ccc2s1	none
O=C(NCC1CCCO1)c1cccc(N2CCCC2=O)c1 (stereo unspecified)	none
Cc1ccnc(SCC(=O)N2CCC(C(N)=O)CC2)n1	none
COc1cccc(/C=C/C(=O)OC(C)C(=O)Nc2c(C)n(C)n(-c3ccccc3)c2=O)c1 (stereo unspecified)	none
COc1ccc(NC(=O)COC(=O)[C@@H]2CCCN2S(=O)(=O)c2ccccc2F)c(OC)c1	none
CSc1nc2ccccc2cc1/C=C(\C#N)c1cccc(Cl)c1	MT stabilizer 34.3
COc1ccc(C(=O)c2c(C)c3ccccc3n2CC(O)CNC(C)C)cc1 (stereo unspecified)	L major viab 97 (no result: b-catenin transl)
O=C(Oc1cccc(OC(=O)N2CCCCC2)c1)N1CCCCC1	none
CC(C)Cc1nc(SCc2cccnc2)c2c(=O)n(C)c(=O)n(C)c2n1	L major viab 96
COc1cccc(N2CCN(C(=O)c3[nH]c(C)c(C(C)=O)c3C)CC2)c1	b-catenin transl 60
O=C(Nc1cccc(-c2cn3cccnc3n2)c1)c1ccc(Br)o1	L major viab 100.3
CCc1ccc2nc3nc(C)cc(C)c3c(N)c2c1	L major viab 100.7
CCn1cc(C(=O)NCc2ccc3c(c2)OCO3)c(=O)c2cc(F)c(N3CCN(C)CC3)cc21	L major viab 79.1
COc1ccccc1/C=C(/CC(=O)NCc1ccc2c(c1)OCO2)c1nc2ccccc2s1	L major viab 93.2 (no result: b-catenin transl)
CSc1nc(N(C)NC(=O)c2ccc(F)cc2)c2ccccc2n1	MT stabilizer 33
COC(=O)c1cc(OC)c(OC)cc1NC(=O)CSc1nnc(-c2cccnc2)n1C	none
CN(c1ccc(OCc2nnc(-c3ccccc3)o2)cc1)S(=O)(=O)c1ccccc1	L major viab 54
O=c1c2ccccc2[nH]c(=S)n1Cc1cccs1	none (no result: b-catenin transl)
COc1ccc(/C=C2\SC(=S)N(NC(=O)c3ccncc3)C2=O)cc1OC	none
O=C(O)c1ccc(NC(=S)Nc2ccccc2)cc1	L major viab 91
CCN(CC(=O)NC(c1ccccc1)c1ccccc1)Cc1nc2ccccc2c(=O)[nH]1	L major viab 54.0
O=C(Nc1ccccc1)N1N=C(c2ccc(F)cc2)CC1c1ccc(F)cc1 (stereo unspecified)	L major viab 92
O=C(O)C1=C[C@@H](c2ccc(Br)cc2)C[C@@H](OCc2ccc(CO)cc2)O1	none
CCn1c(C)nc2cc(C(=O)N/N=C/c3ccc(OC)cc3)ccc21	none
CN1/C(=C\C(=O)COC(=O)CN2C(=O)C3CC=CCC3C2=O)C(C)(C)c2ccccc21 (stereo unspecified)	none
Clc1ccc2c(c1)C(C1=NCCN1)c1ccccc1CS2 (stereo unspecified)	MT stabilizer 24 (no result: b-catenin transl)
CC(C)=C1SC(N2CCN(Cc3ccccc3)CC2)=NC1=O	none
CCN(CC)S(=O)(=O)c1ccc(N2CCCC2)c(NS(=O)(=O)c2ccc(OC)cc2)c1	none
Cn1c(=O)oc2cc(S(=O)(=O)N3CCc4ccccc43)ccc21	none (no result: MT stabilizer, L major viab)
C=CCn1c(-c2cccnc2Cl)nc2ccccc21	none
O=C(CCN1C(=O)c2ccc([N+](=O)[O-])cc2C1=O)Nc1cccc(O)c1	none
Cc1cc(C)c2nc(C(F)(F)F)nc(NCCCN3CCOCC3)c2c1	L major viab 95 (no result: b-catenin transl)
